Compound activity: PubChem, Broad Institute
Hits are enriched below; roughly 4.3% of the tested compounds scored in any of these assays.
CAL PDZ FP-1 = CAL PDZ (human) peptide binding inhibition. hit rate 0.92% among 300,000. inhibition, % at 24.9 µM. Q9HD26. purified CAL PDZ, TMR-peptide fluorescence polarization, 1 h;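 active = mean inhibition of at least 30% with at least half of replicates also reaching 30%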;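 also: 0% = DMSO neutral control and 100% = excess unlabeled competitor peptide PRC23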
Rtt109 HAT inh = C. albicans Rtt109 histone acetyltransferase inhibition; Q5AAJ8; purified Rtt109/Vps75, ThioGlo CoA-SH fluorescence, 4 h; inhibition, % at 34.9 µM; hit rate 0.16% among 330,000; AID 540336;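 active = inhibition of at least 50% in every replicate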
Target sequence (Q5AAJ8 whole entry, looked up): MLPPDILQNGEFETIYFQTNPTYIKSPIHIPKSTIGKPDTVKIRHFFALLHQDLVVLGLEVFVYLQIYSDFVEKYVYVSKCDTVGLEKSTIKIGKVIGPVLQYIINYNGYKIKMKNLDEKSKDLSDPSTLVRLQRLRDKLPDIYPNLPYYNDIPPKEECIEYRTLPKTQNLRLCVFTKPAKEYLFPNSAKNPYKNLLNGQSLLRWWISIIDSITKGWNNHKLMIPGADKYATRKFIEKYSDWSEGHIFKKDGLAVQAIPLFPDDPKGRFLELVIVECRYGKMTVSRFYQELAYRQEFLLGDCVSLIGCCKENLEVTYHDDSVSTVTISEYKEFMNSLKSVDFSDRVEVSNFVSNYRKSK
ALR inh = inhibitors of human sulfhydryl oxidase ALR. P55789. purified ALR, DTT oxidation, H2O2 HRP-luminol luminescence. inhibition, % (test concentration not listed). hit rate 3.8% among 290,000. AID 485317;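 active = mean replicate inhibition above about 79%, with every replicate also reaching it, limit read from the data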
CAL PDZ FP-2 = inhibitors of human CAL PDZ peptide binding; Q9HD26; hit rate 0.02% among 330,000; purified CAL PDZ, TMR-peptide fluorescence polarization, 1 h; inhibition, % at 20 µM;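 active = highest replicate inhibition of at least 40%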;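 also: plate controls were DMSO neutral control wells for no effect and unlabeled competitor peptide control wells for full effect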
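material = purified tagged CAL PDZ domain construct (CerCALP) | buffer or medium = sodium phosphate/NaCl buffer pH 7.4 with TCEP, IgG, Thesit | reagent = TMR-labelled reporter peptide T*-PRC34 bound in PDZ groove | incubation = 1 h room-temperature incubation prior to read | measured by = fluorescence polarization (mP) | evaluation = percent inhibition from loss of millipolarization | control set = unlabelled peptide and DMSO controls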
DYRK1A inh = blocks rat Dyrk1A kinase activity. hit rate 0.43% among 310,000. ADP-Glo luminescence, NFATc1 peptide. AID 504441. inhibition, % at 12.5 µM. Q63470; in the data active = inhibition above about 50%;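 also: plate controls were vehicle with enzyme for no effect and no enzyme for full effect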
Numbers without * were called inactive; ? = inconclusive; . = not tested or not shown.

SMILES	CAL PDZ FP-1	Rtt109 HAT inh	ALR inh	CAL PDZ FP-2	DYRK1A inh
O=S1(=O)CCOCCCN1Cc1ccc(Cl)cc1	-3	-12	-11	0	7
CN(C)CCSc1nc2cc(S(=O)(=O)N3CCCCC3)ccc2o1	-7	-3	.	-1	3
O=C1CSC(c2ccccc2[N+](=O)[O-])N1CCc1ccccc1 (centres undefined)	70*	1	-15	0	4
Cc1cccc(Nc2nc(N)nc(CN3CCN(c4ccccc4)CC3)n2)c1	-4	0	80*	-1	8
NS(=O)(=O)c1ccc2nc(NC(=O)c3ccc4ncsc4c3)sc2c1	4	-5	-9	-2	2
CCC(=O)Nc1cccc(-c2cnc3ccccc3n2)c1	-2	7	88*	-2	17
N#C/C(=C/c1cccnc1)c1ccccc1	-1	-5	-5	1	1
COc1ccc(CN2CC(C(N)=O)Oc3ccccc32)cc1F (centres undefined)	1	-8	98*	-2	7
CC1Cc2nc(SCC(=O)N3CCOCC3)n(C)c(=O)c2S1 (centres undefined)	-2	4	25	-2	4
COc1cc(Nc2c3c(nc4ccccc24)CCC3)cc(OC)c1OC	1	-1	99*	-1	0
CCOc1ccc(CNc2ccc3c(c2)ncn3C)cc1	0	2	82*	-2	1
CCN(CC)c1ccc(/C=N/N2C(C)CCCC2C)c(O)c1 (centres undefined)	-2	1	98*	-2	0
S=C(Nc1ccccc1Cl)NC1CCC(NC(=S)Nc2ccccc2Cl)CC1 (centres undefined)	31*	-8	-41	0	.
CC(=O)N[C@@H](Cc1c[nH]c2ccccc12)C(=O)OCC(=O)Nc1ccc(Cl)c(S(=O)(=O)N(C)C)c1	-4	-1	52	-2	.
CC(C)(C)c1ccc(C(=O)O)c(C(=O)c2ccc(C(=O)O)cc2)c1	-2	-3	2	0	-16
O=[N+]([O-])/C(C(Cl)=C(Cl)Cl)=C(\Sc1ccccc1)N1CCCCC1	2	.	98*	-3	2
CC(C)CC(=O)Nc1nnc(SCC(=O)NCC2CCCO2)s1 (centres undefined)	.	1	-9	-1	.
O=[N+]([O-])c1ccc([N+](=O)[O-])c(Nc2ccc(N3CCOCC3)cc2)c1	.	2	98*	1	-3
C=CCN=c1scc(C)n1/N=C/c1ccc(O)c(O)c1	-2	3	99*	-2	-2
CCOC(=O)C1CCCN(C(=O)c2ccc3oc(CCc4ccccc4)nc3c2)C1 (centres undefined)	-2	3	-1	-2	-6
CCN(CC)CCN1CCn2c3c(c4cc(C)ccc42)CCCC31 (centres undefined)	-1	.	99*	-1	1
O=C(O)c1ccccc1NCc1cccs1	-2	-12	-8	0	.
CCc1ccccc1NC(=O)CSc1nc2[nH]c(=O)cc(O)c2s1	-2	?	-12	-2	1
CC(C)NC(=O)COC(=O)c1ccccc1C(=O)c1ccccc1	1	-1	-2	0	.
N#CC1=C(N)Oc2cc(N)ccc2C1C1CC=CCC1 (centres undefined)	4	-5	93*	-2	-6
SMILES	CAL PDZ FP-1	Rtt109 HAT inh	ALR inh	CAL PDZ FP-2	DYRK1A inh
Cc1nn(C2CCCCC2)c(N)c1-c1ccccc1	-4	3	97*	.	10
Cc1ccc(OCC(=O)NCCCNC(=O)c2ccncc2)cc1C	-2	-3	-4	-3	-4
N#Cc1ccc(Oc2ccc(C#N)c(C#N)c2)cc1C#N	0	-1	.	0	-1
COc1cc(-c2nc3ccccn3c2/N=C/c2ccccc2)ccc1O	-1	-4	84*	-2	2
CC(=O)c1ccc(NC(=S)N(C)C2CCN(C)CC2)cc1	-1	-5	-20	0	8
O=C(COC(=O)Cc1ccccc1F)Nc1ccc(SC(F)F)cc1	4	4	20	0	3
COc1ccc(NC(=O)N(C)C[C@H]2Oc3c(NC(=O)C4CC4)cccc3C(=O)N([C@H](C)CO)C[C@@H]2C)cc1	-1	6	-3	1	13
O=S(=O)(Nc1ccc(N2CCOCC2)cc1)c1ccccc1	0	-8	99*	1	0
O=C1NC(Cc2ccccc2)C(=O)N1Cc1ccccc1 (centres undefined)	-2	-13	.	-1	2
